pIC50: −log10 of the molar value. Active and inactive are the calls of the source. The calls are words filed in the database; no cut-off is given here.
Key:
[1] = target: AP2-associated protein kinase 1 (Homo sapiens) (UniProt Q2M2I8); experiment: Inhibition of human partial length AAK1 (G25 to L333 residues) expressed in bacterial system assessed as residual activity at 10 uM by kinome scan method relative to control
How it was run: (§1)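 KINOMEscan binding assay, test compound at 10 μM against a 52-kinase panel. % Ctrl = (compound signal − positive control signal)/(negative control signal − positive control signal) × 100, with DMSO as negative control (100%) and a positive control (0%).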

[2] = target: Phosphatidylinositol 4,5-bisphosphate 3-kinase catalytic subunit beta isoform (Homo sapiens, UniProt P42338); experiment: Inhibition of PI3Kbeta (unknown origin) using PIP2 as substrate measured after 1 hr by ADP-glo assay
[3] = target: Phosphatidylinositol 4,5-bisphosphate 3-kinase catalytic subunit gamma isoform (Homo sapiens, UniProt P48736); experiment: Inhibition of human partial length PIK3CG (S144 to A1102 residues) expressed in mammalian expression system assessed as residual activity at 10 uM by kinome scan method relative to control
How it was run: (§2)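 KINOMEscan competitive binding screen at 10 μM test compound against a 52-kinase panel. Output is % Ctrl = (test signal − positive control signal)/(negative control signal − positive control signal) × 100. DMSO is the negative control (100%) and the positive control is set to 0%.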

[4] = target: Citron Rho-interacting kinase (Homo sapiens) (UniProt O14578); experiment: Inhibition of human partial length CIT (M68 to E432 residues) expressed in bacterial expression system assessed as residual activity at 10 uM by kinome scan method relative to control; how it was run: as §1
[5] = target: T1, Serine/threonine-protein kinase mTOR (Homo sapiens, UniProt P42345); experiment: Inhibition of mTOR in human U87MG cells assessed as suppression of phosphorylation of S6 ribosomal at Ser235/236 residues at 25 nM after 3 hrs by Western blot analysis; type: cell-based; settings: U87
How it was run: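 U87MG cells were seeded at 1×10^6 per well and held overnight at 37 °C, 5% CO2. They were then exposed to a range of inhibitor concentrations for 3 h at 37 °C. Phospho-Akt (Ser473, Thr308), phospho-S6 (Ser235/236) and phospho-4E-BP1 (Thr37/46) were measured by Western blot with GAPDH as loading control. Bands were quantified as mean ± SD of 3 biological replicates against untreated cells.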

[6] = target: Ephrin type-B receptor 6 (Homo sapiens) (UniProt O15197); experiment: Inhibition of human partial length EPHB6 (Q634 to P948 residues) expressed in mammalian expression system assessed as residual activity at 10 uM by kinome scan method relative to control; how it was run: as §1
[7] = target: 1-phosphatidylinositol 3-phosphate 5-kinase (Homo sapiens) (UniProt Q9Y2I7); experiment: Inhibition of human partial length PIKFYVE (F1512 to C2098 residues) expressed in mammalian expression system assessed as residual activity at 10 uM by kinome scan method relative to control; how it was run: as §2
[8] = target: T1, Serine/threonine-protein kinase mTOR; experiment: Inhibition of mTOR in human U87MG cells assessed as suppression of phosphorylation of S6 ribosomal at 25 nM after 3 hrs by Western blot analysis; settings: U87
[9] = target: Serine/threonine-protein kinase TNNI3K (Homo sapiens) (UniProt Q59H18); experiment: Inhibition of human full length TNNI3K (M1 to S835 residues) expressed in bacterial expression system assessed as residual activity at 10 uM by kinome scan method relative to control; how it was run: as §1
[10] = AUC(0 to t) in Sprague-Dawley rat at 5 mg/kg, po; type: ADME, organism-based; parameters: dose 5 mg/kg; settings: in vivo
How it was run: (§3)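 Male Sprague-Dawley rats (n = 3) given a single oral gavage of 5 mg/kg as a homogeneous opaque suspension in 0.5% methylcellulose; plasma concentration-time curves used to derive mean PK parameters.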

[11] = AUC(0 to infinity) in Sprague-Dawley rat at 5 mg/kg, po; type: ADME, organism-based; parameters: time infinity, route oral, dose 5 mg/kg; settings: in vivo; how it was run: as §3
[12] = target: BMP-2-inducible protein kinase (Homo sapiens) (UniProt Q9NSY1); experiment: Inhibition of human partial length BIKE (S34 to N329 residues) expressed in bacterial system assessed as residual activity at 10 uM by kinome scan method relative to control; how it was run: as §1
[13] = target: Mitogen-activated protein kinase kinase kinase 13 (Homo sapiens) (UniProt O43283); experiment: Inhibition of human full length LZK (M1 to W966 residues) expressed in bacterial expression system assessed as residual activity at 10 uM by kinome scan method relative to control; how it was run: as §1
[14] = target: Mitotic checkpoint serine/threonine-protein kinase BUB1 (Homo sapiens) (UniProt O43683); experiment: Inhibition of human partial length BUB1 (Q724 to K1085 residues) expressed in bacterial system assessed as residual activity at 10 uM by kinome scan method relative to control; how it was run: as §1
[15] = target: Cyclin-dependent kinase 11B (Homo sapiens) (UniProt P21127); experiment: Inhibition of human partial length CDC2L1 (P353 to G692 residues) expressed in bacterial system assessed as residual activity at 10 uM by kinome scan method relative to control; how it was run: as §1
[16] = target: Serine/threonine-protein kinase PRP4 homolog (Homo sapiens) (UniProt Q13523); experiment: Inhibition of human partial length PRP4 (D657 to I1007 residues) expressed in bacterial expression system assessed as residual activity at 10 uM by kinome scan method relative to control; how it was run: as §2
[17] = target: Receptor-interacting serine/threonine-protein kinase 1 (Homo sapiens) (UniProt Q13546); experiment: Inhibition of human partial length RIPK1 (M1 to K305 residues) expressed in bacterial expression system assessed as residual activity at 10 uM by kinome scan method relative to control; how it was run: as §2
[18] = target: Cyclin-dependent kinase 19 (Homo sapiens) (UniProt Q9BWU1); experiment: Inhibition of human partial length CDK11 (M1 to N360 residues) expressed in bacterial system assessed as residual activity at 10 uM by kinome scan method relative to control; how it was run: as §1
[19] = target: Serine/threonine-protein kinase Nek10 (Homo sapiens) (UniProt Q6ZWH5); experiment: Inhibition of human partial length NEK10 (L488 to R809 residues) expressed in mammalian expression system assessed as residual activity at 10 uM by kinome scan method relative to control; how it was run: as §1
[20] = target: Serine/threonine-protein kinase/endoribonuclease IRE1 (Homo sapiens) (UniProt O75460); experiment: Inhibition of human partial length ERN1 (S551 to E852 residues) expressed in mammalian expression system assessed as residual activity at 10 uM by kinome scan method relative to control; how it was run: as §1
[21] = MRT(0 to infinity) in Sprague-Dawley rat at 5 mg/kg, po; type: ADME, organism-based; settings: in vivo
How it was run: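 Male Sprague-Dawley rats (n = 3) received a single 5 mg/kg oral gavage dose formulated as a suspension in 0.5% methylcellulose. Plasma concentration-time curves were recorded and mean PK parameters derived.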

[22] = Cmax in Sprague-Dawley rat at 5 mg/kg, po; type: ADME, organism-based; parameters: route oral, dose 5 mg/kg; settings: in vivo; how it was run: as §3
[23] = target: Receptor tyrosine-protein kinase erbB-3 (Homo sapiens) (UniProt P21860); experiment: Inhibition of human partial length ERBB3 (G684 to A987 residues) expressed in mammalian expression system assessed as residual activity at 10 uM by kinome scan method relative to control; how it was run: as §1
U-87 MG = experiment: Growth inhibition of human U87MG cells after 72 hrs by sulforhodamine B assay; type: functional, U-87MG ATCC

Chain of Mitogen-activated protein kinase kinase kinase 13 (Homo sapiens) (O43283 whole entry, the tested form may be a part): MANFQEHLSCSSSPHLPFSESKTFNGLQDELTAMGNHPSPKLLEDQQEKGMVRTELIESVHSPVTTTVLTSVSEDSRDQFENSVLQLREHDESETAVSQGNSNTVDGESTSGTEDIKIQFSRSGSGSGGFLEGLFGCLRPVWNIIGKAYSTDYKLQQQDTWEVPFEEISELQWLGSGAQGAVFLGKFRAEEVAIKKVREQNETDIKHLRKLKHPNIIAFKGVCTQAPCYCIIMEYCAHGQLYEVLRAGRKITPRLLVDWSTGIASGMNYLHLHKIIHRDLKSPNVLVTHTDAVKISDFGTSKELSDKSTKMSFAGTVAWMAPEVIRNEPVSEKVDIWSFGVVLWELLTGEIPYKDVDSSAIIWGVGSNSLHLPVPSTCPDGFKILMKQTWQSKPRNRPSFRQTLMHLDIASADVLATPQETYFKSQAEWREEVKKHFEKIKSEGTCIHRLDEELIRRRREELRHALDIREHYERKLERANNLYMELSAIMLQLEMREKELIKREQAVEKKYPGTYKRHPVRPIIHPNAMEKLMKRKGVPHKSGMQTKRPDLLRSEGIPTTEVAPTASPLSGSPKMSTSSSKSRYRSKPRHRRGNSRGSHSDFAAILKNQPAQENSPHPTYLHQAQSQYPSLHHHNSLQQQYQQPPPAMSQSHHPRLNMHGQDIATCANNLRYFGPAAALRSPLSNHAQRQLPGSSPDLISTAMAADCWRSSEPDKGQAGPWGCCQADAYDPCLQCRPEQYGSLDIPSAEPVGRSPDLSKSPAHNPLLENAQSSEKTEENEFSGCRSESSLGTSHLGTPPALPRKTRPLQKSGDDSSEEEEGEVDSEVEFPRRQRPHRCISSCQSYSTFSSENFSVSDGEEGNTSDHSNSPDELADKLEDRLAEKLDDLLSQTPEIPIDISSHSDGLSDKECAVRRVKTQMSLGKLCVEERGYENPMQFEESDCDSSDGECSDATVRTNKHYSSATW
Chain of Serine/threonine-protein kinase PRP4 homolog (Homo sapiens) (Q13523 whole entry, the tested form may be a part): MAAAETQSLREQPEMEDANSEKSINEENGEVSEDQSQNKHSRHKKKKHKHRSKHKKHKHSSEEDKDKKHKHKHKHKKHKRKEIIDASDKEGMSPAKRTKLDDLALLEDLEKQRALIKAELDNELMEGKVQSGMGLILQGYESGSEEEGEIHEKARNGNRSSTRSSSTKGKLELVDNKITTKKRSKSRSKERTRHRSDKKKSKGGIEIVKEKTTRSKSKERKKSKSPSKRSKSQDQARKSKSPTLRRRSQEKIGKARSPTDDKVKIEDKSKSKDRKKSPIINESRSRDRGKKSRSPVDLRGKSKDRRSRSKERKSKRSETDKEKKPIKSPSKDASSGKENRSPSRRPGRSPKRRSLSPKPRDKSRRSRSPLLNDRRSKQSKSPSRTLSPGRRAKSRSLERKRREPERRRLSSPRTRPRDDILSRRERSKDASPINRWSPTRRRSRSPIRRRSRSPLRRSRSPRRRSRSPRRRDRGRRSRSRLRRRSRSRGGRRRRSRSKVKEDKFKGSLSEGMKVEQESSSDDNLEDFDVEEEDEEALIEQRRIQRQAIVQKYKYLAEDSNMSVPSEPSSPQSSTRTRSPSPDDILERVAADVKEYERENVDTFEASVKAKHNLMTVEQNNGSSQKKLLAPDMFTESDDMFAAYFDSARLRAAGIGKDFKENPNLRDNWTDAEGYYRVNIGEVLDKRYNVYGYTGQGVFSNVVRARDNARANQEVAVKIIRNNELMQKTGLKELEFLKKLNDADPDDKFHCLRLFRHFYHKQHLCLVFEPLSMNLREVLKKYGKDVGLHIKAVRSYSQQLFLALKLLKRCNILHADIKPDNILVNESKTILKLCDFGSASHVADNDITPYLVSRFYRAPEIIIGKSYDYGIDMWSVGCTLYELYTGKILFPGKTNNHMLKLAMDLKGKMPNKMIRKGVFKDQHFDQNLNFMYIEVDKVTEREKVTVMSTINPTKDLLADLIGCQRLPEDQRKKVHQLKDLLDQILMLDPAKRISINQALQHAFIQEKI
Chain of Mitotic checkpoint serine/threonine-protein kinase BUB1 (Homo sapiens) (O43683 whole entry, looked up, the tested form may be a part): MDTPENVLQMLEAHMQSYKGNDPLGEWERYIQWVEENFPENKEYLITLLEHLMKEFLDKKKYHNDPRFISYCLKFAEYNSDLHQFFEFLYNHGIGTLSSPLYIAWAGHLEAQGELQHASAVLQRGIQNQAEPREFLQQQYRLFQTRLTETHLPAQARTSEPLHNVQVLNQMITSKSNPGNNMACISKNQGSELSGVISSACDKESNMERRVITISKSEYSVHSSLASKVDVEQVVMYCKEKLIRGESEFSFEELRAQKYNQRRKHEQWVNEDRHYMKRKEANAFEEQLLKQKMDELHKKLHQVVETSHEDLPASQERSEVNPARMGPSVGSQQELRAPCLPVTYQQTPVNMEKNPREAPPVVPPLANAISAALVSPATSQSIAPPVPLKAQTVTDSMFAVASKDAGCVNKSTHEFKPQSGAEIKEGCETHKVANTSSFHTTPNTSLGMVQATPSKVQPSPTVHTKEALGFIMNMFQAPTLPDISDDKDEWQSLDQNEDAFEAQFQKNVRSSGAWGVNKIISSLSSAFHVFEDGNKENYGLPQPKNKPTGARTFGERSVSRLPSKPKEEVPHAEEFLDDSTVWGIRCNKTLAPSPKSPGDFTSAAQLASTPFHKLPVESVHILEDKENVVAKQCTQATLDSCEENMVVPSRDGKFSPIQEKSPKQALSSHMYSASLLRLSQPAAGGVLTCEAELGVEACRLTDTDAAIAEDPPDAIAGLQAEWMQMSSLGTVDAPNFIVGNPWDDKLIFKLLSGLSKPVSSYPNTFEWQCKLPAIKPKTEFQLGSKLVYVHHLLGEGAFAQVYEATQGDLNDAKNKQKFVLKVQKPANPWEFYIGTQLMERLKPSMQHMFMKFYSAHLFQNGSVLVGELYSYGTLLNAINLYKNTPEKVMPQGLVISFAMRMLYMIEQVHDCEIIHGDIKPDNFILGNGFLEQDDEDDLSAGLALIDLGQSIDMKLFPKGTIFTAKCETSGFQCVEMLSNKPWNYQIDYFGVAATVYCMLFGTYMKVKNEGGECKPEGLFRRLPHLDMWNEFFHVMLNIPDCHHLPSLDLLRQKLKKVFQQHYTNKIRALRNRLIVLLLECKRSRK
Chain of Serine/threonine-protein kinase/endoribonuclease IRE1 (Homo sapiens) (O75460 19-977 limits assumed): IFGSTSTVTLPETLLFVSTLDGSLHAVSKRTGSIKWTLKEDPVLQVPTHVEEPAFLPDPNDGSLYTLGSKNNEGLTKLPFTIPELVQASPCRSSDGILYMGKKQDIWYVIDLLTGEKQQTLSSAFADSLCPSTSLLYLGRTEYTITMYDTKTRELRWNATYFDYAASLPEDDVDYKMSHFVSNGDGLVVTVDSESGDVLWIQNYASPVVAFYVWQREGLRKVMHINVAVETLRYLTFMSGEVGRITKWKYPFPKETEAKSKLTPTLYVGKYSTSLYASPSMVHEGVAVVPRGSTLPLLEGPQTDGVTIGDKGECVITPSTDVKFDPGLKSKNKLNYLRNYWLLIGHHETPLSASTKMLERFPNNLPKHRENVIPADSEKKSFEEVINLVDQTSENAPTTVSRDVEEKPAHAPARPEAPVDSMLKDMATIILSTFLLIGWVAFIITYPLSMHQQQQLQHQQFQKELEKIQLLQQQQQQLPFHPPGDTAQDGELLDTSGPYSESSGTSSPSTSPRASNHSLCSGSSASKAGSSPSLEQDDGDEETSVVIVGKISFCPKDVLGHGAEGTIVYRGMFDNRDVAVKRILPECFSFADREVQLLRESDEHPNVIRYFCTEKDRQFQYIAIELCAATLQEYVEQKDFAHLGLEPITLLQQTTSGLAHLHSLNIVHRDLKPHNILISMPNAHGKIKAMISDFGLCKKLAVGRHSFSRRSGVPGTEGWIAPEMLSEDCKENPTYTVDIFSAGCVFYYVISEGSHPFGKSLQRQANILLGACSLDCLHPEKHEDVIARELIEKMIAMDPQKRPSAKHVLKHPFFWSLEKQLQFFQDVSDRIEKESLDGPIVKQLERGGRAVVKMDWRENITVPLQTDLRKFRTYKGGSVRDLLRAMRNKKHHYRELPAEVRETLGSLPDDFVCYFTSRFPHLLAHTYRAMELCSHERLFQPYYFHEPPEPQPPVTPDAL
Chain of Cyclin-dependent kinase 11B (Homo sapiens) (P21127 whole entry, the tested form may be a part): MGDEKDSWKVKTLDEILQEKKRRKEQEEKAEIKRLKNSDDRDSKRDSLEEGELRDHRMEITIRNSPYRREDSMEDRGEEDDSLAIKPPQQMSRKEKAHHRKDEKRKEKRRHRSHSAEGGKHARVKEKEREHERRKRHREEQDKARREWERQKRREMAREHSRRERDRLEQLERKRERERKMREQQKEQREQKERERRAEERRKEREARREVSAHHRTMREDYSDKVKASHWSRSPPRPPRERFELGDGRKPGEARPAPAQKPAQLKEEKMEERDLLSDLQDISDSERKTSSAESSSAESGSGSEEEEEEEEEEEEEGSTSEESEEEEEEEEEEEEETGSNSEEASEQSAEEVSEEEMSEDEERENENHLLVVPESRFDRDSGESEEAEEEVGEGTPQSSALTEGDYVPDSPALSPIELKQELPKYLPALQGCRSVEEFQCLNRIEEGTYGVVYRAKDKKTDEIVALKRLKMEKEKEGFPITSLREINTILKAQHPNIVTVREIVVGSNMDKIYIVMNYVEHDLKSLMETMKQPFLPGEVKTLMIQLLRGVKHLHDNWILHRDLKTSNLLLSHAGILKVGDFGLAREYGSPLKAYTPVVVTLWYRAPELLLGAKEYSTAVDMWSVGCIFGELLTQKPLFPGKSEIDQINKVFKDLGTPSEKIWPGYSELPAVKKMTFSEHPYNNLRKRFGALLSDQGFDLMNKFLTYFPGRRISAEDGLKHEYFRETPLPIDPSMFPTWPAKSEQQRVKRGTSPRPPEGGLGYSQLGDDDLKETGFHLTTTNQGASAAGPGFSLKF

Activity [1]: 44%
pIC50 [2]: 9.17
Activity [3]: 0%
Activity [4]: 71%
inhibition [5]: Active
Activity [6]: 11%
Activity [7]: 1.9%
inhibition [8]: Active
Activity [9]: 87%
AUC(0-t) [10]: 1340 ng·h/mL
AUC(0-inf) [11]: 1450 ng·h/mL
Activity [12]: 49%
Activity [13]: 53%
Activity [14]: 91%
Activity [15]: 93%
Activity [16]: 100%
Activity [17]: 87%
Activity [18]: 95%
Activity [19]: 61%
Activity [20]: 54%
MRT inf [21]: 2.57 h
Cmax [22]: 903 ng/mL
Activity [23]: 89%
GI50 (U-87 MG): 140 nM
SMILES: COc1ncc(-c2ccc3nccc(/C(C)=C/C(=O)N4CCN(C)CC4)c3c2)cc1NS(=O)(=O)c1ccc(F)cc1F

Source: ChEMBL document CHEMBL4732196, “Structural optimization towards promising β-methyl-4-acrylamido quinoline derivatives as PI3K/mTOR dual inhibitors for anti-cancer therapy: The in vitro and in vivo biological evaluation” (Eur J Med Chem, 2021)
